The results in this text go back to PubChem BioAssay AID488811 (Sanford-Burnham Center for Chemical Genomics, 2010).

Each structure is given as a SMILES string. Activity calls are given as the source filed them.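 The calls were made as follows: active = mean EC50 below 10 µM; inactive = the rest.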

Sequence of Apelin receptor (Homo sapiens) (P35414 whole entry, looked up, the tested form may be a part): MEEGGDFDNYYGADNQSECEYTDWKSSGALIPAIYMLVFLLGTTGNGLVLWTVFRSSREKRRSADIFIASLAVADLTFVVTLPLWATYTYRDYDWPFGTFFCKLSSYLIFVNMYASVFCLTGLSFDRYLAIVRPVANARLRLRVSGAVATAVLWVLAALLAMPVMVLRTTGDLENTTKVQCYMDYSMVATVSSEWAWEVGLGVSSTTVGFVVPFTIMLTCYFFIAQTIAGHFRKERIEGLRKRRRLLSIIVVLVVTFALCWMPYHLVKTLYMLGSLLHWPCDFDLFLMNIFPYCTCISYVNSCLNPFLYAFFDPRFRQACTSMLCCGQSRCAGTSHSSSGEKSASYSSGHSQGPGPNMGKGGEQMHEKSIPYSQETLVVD

This test has as its target Apelin receptor (Homo sapiens) (UniProt P35414). The test is described as follows: APJ agonists, beta-arrestin recruitment, SAR follow-up, cell-based, luminescence (AID 488811). The following applies: CHO-K1 AGTRL-1 PathHunter beta-arrestin. Summed up: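 Material: CHO-K1 cells with ProLink-tagged APJ and β-arrestin–β-gal acceptor fusion; dosing: compound dose series, 2 mM DMSO stocks; times: cells seeded overnight, compounds 90 min at 25 °C, dark; signal: β-gal complementation luminescence, 60 min reagent incubation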
For orientation: Recruitment of arrestin is a read-out of receptor activation apart from second messengers.
As usually defined, the EC50 is the concentration needed to bring the measured effect to its halfway point. As for `CC1=CC(=O)C=C(C)C1=NOS(=O)(=O)c1ccccc1`, the EC50 is > 79 µM (inactive).
To `CSc1nc(=O)cc(N)n1-c1ccc(C)cc1` belongs > 79 µM (inactive); to `CC1=C/C(=N/OS(=O)(=O)c2ccc(C)cc2)C=CC1=O`, > 79 µM (inactive).
As to `CCSc1nc(O)c(CC)c(=O)n1C(C)CC` (stereo not drawn), the EC50 entry is “inactive”.
As for `CCN1/C(=C\C=C2/SC(=S)N(C)C2=O)Sc2ccccc21`, the figure is > 79 µM (inactive); as for `CCc1c(O)nc(SC(C)CC)n(C(C)CC)c1=O` (stereo not drawn), “inactive”.
For `CC1=CC(=NOS(=O)(=O)c2ccc(C)cc2)C=C(C)C1=O`, the EC50 was 2.52 µM.
As for `Cc1ccc(S(=O)(=O)ON=C2C=CC(=O)C=C2)cc1`, the figure is > 79 µM (inactive); as for `CC1=C/C(=N/OS(=O)(=O)c2ccccc2)C(C)=CC1=O`, 6.82 µM.
As for `C=CCSc1nc(O)c(CC)c(=O)n1C(C)CC` (stereo not drawn), the entry is “inactive”; as for `CC1=C/C(=N/OS(=O)(=O)c2ccc(C)cc2)C(C(C)C)=CC1=O`, 9.9 µM; as for `Cc1ccc(S(=O)(=O)Nc2nc(-c3ccccc3)cs2)cc1`, > 79 µM (inactive).
As for `CC1=CC(=NOS(=O)(=O)c2ccccc2)C=CC1=O`, the figure is > 79 µM (inactive); as for `CC1=C/C(=N\OS(=O)(=O)c2ccc(Cl)cc2)C=CC1=O`, > 79 µM (inactive); as for `CC1=CC(=O)C=C/C1=N\OS(=O)(=O)c1ccc(C)cc1`, > 79 µM (inactive).
`CC1=CC(=O)C(C(C)C)=C/C1=N/OS(=O)(=O)c1ccccc1`: the EC50 is 5.98 µM.
`CC1=CC(=NOS(=O)(=O)c2ccccc2)C(C(C)C)=CC1=O`: the EC50 is 7.43 µM.
As for `COc1ccc(S(=O)(=O)O/N=C2\C=C(C(C)C)C(=O)C=C2C)cc1`, the figure is 4.93 µM.
As for `C=CCn1c(SCc2ccccc2)nc(O)c(CC)c1=O`, the figure is > 79 µM (inactive).
To `CCCSc1nc(O)c(CC)c(=O)n1C(C)CC` (stereo not drawn) belongs “inactive”; to `CCc1c(O)nc(SCc2ccccc2)n(C2CCCCC2)c1=O`, > 79 µM (inactive); to `CCc1c(O)n(C2CCCCC2)c(=S)[nH]c1=O`, > 79 µM (inactive).
`CCCCSc1nc(O)c(CC)c(=O)n1C1CCCCC1`: the EC50 is > 79 µM (inactive).
As for `CCN1/C(=C/C(=O)c2sc(=S)n(CC)c2O)Sc2ccccc21`, the EC50 was > 79 µM (inactive).
As for `CCc1c(O)nc(SC)n(C(C)CC)c1=O` (stereo not drawn), the figure is > 79 µM (inactive).
As for `O=S(=O)(Nc1nc(-c2ccccc2)cs1)c1ccc(Br)cc1`, the EC50 is > 79 µM (inactive).
As for `C=CCSc1nc(O)c(CC)c(=O)n1C1CCCCC1`, the figure is > 79 µM (inactive); as for `CCCCSc1nnc(NC(=O)CSc2nc3ncccc3[nH]2)s1`, > 79 µM (inactive).
As for `Cc1cc(C)n2nc3nc(N4CCOCC4)nc(-c4ccccc4)c3c2n1`, the figure is > 79 µM (inactive).
Turning to `CC1=C(C)C(=NOS(=O)(=O)c2ccc(C)cc2)C=CC1=O`, the EC50 is > 79 µM (inactive).
To `CCc1c(O)nc(SCc2ccccc2)n(C(C)CC)c1=O` (stereo not drawn) belongs > 79 µM (inactive); to `C=CCSc1nc(O)c(CC)c(=O)n1-c1ccc(C)cc1`, > 79 µM (inactive); to `CCc1c(O)nc(SC)n(C2CCCCC2)c1=O`, > 79 µM (inactive).
To `CCSc1nc(O)c(CC)c(=O)n1C1CCCCC1` belongs > 79 µM (inactive).
As for `CC1=C/C(=N\OS(=O)(=O)c2ccc(C)cc2)C(C)=CC1=O`, the figure is 5.4 µM.
Regarding `COc1ccccc1-n1c(SCC(=O)c2ccccc2)nc(O)cc1=O`, the EC50 entry was “inactive”.
As for `O=S(=O)(Nc1nc(-c2ccccc2)cs1)c1ccc(Cl)cc1`, the figure is > 79 µM (inactive); as for `CC1=CC(=NOS(=O)(=O)c2ccc(Cl)cc2)C=C(C)C1=O`, 2.9 µM; as for `CN(C)CCSc1nc(O)c(-c2ccccc2)c(=O)n1-c1ccccc1`, > 79 µM (inactive).
As for `CC1=CC(=NOS(=O)(=O)c2ccccc2)C=C(C)C1=O`, the figure is 2.5 µM; as for `CC1=CC(=O)C(C(C)C)=CC1=NOS(=O)(=O)c1ccccc1`, 5.74 µM; as for `COc1ccc(S(=O)(=O)ON=C2C=C(C)C(=O)C(C)=C2)cc1`, 2.56 µM.
As for `CCN1C(c2ccccc2)=C(c2ccccc2)S/C1=C/C=C1\SC(=S)N(C)C1=O`, the figure is 3.44 µM.
